Variants at the floor of the assay were thinned out.

First the molecules themselves.
B1: tRNA (parent)
chain: GUUCCGUUGGCGUAAUGGUAACGCGUCUCCCUCCUAAGGAGAAGACUGCGGGUUCGAGUCCCGUACGGAACG

This data set covers variants of B1. Briefly: yeast fitness relative to wild type (ratio to wild type); higher = fitter; tRNA-Arg(CCU), competitive growth, 37 C, YPD. The method in brief: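 Variants of the tRNA-Arg(CCU) gene were chemically synthesised with a 3% per-site mutation rate across 69 sites and placed at the native genomic locus in Saccharomyces cerevisiae. Six parallel replicates of the pooled strains were competed in YPD at 37°C for 24 hours, and gene amplicons from the start and end populations were read by 100-nucleotide paired-end sequencing. Darwinian fitness relative to wild type was derived from changes in genotype frequencies. Genotypes required ≥ 100 starting reads, and estimates < 0.5 were set to 0.5.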
G12C A70C: the yeast fitness worked out at 0.833. The figure for U8G C33A C49U C66G is at most 0.5.

Take C22A C24G C60G C66G: the yeast fitness is 0.542. The figure for U64C G67A is 0.802; for U3A C11G G17C C24G C46A G68C it is 0.553. Regarding C31U A43G C66U, the yeast fitness came out at 0.724. As for U8A C29G A40G A70G, the yeast fitness is at most 0.5. As for C4G U53G C66A, the figure is at most 0.5; as for C4A G9A G18C C22A G50C A65C, at most 0.5. As for G10C C29U C49G G63C, the figure is at most 0.5; as for G6C G67C, 0.75. The figure for U26A G52A A70U is at most 0.5.

Regarding U16A C24U C34A C62A A65G, the yeast fitness was at most 0.5.

On to C22G C24U U28A C31G C55A G68C, for which the yeast fitness was at most 0.5. The figure for A37C U53A is 0.632; for A15G G25A C61U A70U it is at most 0.5; for A42G U54C it is 0.815. Take C27A C30U: the yeast fitness amounted to 0.7. As for C5U G6A C22U G25C, the figure is at most 0.5; as for C5U C33U A69C, 0.556. As for U35C A69U, the figure is 0.949. As for U19G A36C, the figure is 0.529; as for C5G C22G C55G G63C, 0.679; as for C29G A43U C46G C62A, at most 0.5. Turning to G18U U26A, the yeast fitness came to 0.623.

U28G C31U G68A: the yeast fitness is at most 0.5. As for U28G U32A, the figure is 0.678; as for G6C C33G C34U C49U U64A, at most 0.5. The figure for U47G C49A is 0.68; for A21C C31G C33G G44A C66U it is 0.526. As for A21G A40U G52C C55A C66G, the figure is 0.539.

As to U7C A45U U54C, the yeast fitness was found to be 0.557.

As for C5U U19G C46A C55G, the yeast fitness is at most 0.5. As for G9A G17C C29G C49G, the figure is at most 0.5; as for C5G C31G C46A G63C A65U, at most 0.5; as for C24U C29U C31G, 0.806. For A21C U26C, the yeast fitness worked out at 0.785. As for A21G U59A, the figure is 0.835; as for G18C C27U G38A G39C, 0.521; as for A20U A21U C31G C55A G68U, at most 0.5. The figure for G10A A15U A36U G63A is at most 0.5; for U19C A20U C22U C27G G48C G51A it is at most 0.5. The figure for U3G C4U A15G C24G C55U is at most 0.5; for U35C G67C it is 0.939; for A40C U53C it is 0.828. Turning to C5G U32A A57G, the yeast fitness is 0.549.

As for U2A G12A C30A A43U C60A G67A, the yeast fitness was at most 0.5. Take C34U U35A: the yeast fitness was at most 0.5.

G12C U35A G41C: the yeast fitness is at most 0.5. The figure for U3A A21C C24G C62G A70G is at most 0.5; for G18A U19A G56A C60U C61G it is at most 0.5. The figure for A15U A20G G63C is 0.555. On to C11U A40C A43U U53A, for which the yeast fitness was at most 0.5. The figure for G18C G25A G38C G41A is at most 0.5; for C11U C27U C31U A37G A42U G48C C49U it is 0.54. Take A15C U54A C61U A70U: the yeast fitness was 0.645. As for A20C C30A A70G, the figure is 0.588; as for A42C G52A G56C, at most 0.5; as for C22G U35A G58A G67U, at most 0.5. As for C34U U54C A69U, the figure is at most 0.5; as for A14U A45U A69C, 0.539; as for U8G A65C, 0.733.

For the variant U28A C33G A43C G63A, the yeast fitness worked out at 0.524. As for U13G C27A G52C C55A C62G, the figure is 0.601. As for C11G C55A, the figure is 0.756. As for C5G A20U C66U A69U, the figure is at most 0.5; as for U3C C11G, 0.608; as for G17A C22A, 0.645.

Turning to G23A C61A, the yeast fitness came to 0.539. The figure for U8C C22A C29G G44A U64G is at most 0.5. As for C22U G56C C60A C62G, the figure is 0.523; as for C11G C49U G63A, at most 0.5; as for C33U G48A U64G, 0.618. As for C4G C11U A42U G58A A69U, the figure is at most 0.5. Regarding C33A C49A, the yeast fitness came to 0.597. The figure for C11U A45U U54G is at most 0.5. As for A15U C27U G48C A69G A70U, the figure is at most 0.5; as for C4U C30G C46U G52A A65C, at most 0.5; as for C55U C66G, 0.668.

With G9C U16C C30U A65G, the yeast fitness was at most 0.5.

For the variant C5G A21U C33U G50A, the yeast fitness is 0.835.

Take C4U C46G A70C: the yeast fitness amounted to 1.01. As for U3C U16G C30U C33U U47C, the figure is at most 0.5.

Take G39A U53A: the yeast fitness was found to be 0.596. As for G38C G41C C55U G67C, the figure is at most 0.5; as for U2G G6A G56C, at most 0.5. Turning to U13C G44C, the yeast fitness was found to be 0.913. For C22U C24G U28A A45C A57C C61U, the yeast fitness came to 0.581. As for U3A C46G U47C, the figure is 0.675; as for U7C G38C, 0.715. For the variant C34A U47C A70G, the yeast fitness worked out at 0.612. The figure for U35A U47C is 0.589; for C4A U13G A45U U47A U59C it is at most 0.5. As for G52C G56A C62U, the figure is 0.653; as for G25C C34A, 0.625; as for A21G A40G A70U, 0.609. As for U3C G12A A37C A45U G48C C66U G67C A70G, the figure is at most 0.5; as for U19C A40U C55U A65G, at most 0.5. As to A36G A43U G48C, the yeast fitness came to 0.556. Turning to U19G C49G, the yeast fitness was 0.69. The figure for C11U C33U G68C is 0.527; for C5G G38C A69U it is at most 0.5; for U16A G18C U35A C55G A69G it is 0.64. The figure for G12C G25A U54C is 0.635. As for G6A C11A A45U U59G, the yeast fitness is at most 0.5. As for G39A G52C C55G, the figure is 0.541. As for C24G U26A A45C, the figure is at most 0.5. With G10C U26A C49U C55G C60G, the yeast fitness is at most 0.5. As for U2C U53G, the figure is 0.598. The figure for C27G A57C U59A C62G G68A is 0.532; for U8A G56A it is 0.701; for A21C U26G C34U A40G G51A it is 0.529. Regarding G10A U16A G38A U64C, the yeast fitness was at most 0.5. As for U64A A65C G68A, the figure is 0.526; as for U8C U26A C61A A65U, at most 0.5. As for A21G A42G C66G, the figure is at most 0.5; as for G17C A37C A40C C61U, at most 0.5; as for C34G C55U G58A, at most 0.5. As for A21U G50A, the figure is 0.629; as for C24G C46U G58C C61U, 0.597.

As to A21G G25C A69C, the yeast fitness is 0.744. As for C33U C62U, the figure is 0.717; as for G48C G52C C62G, at most 0.5; as for U35A U59G, 0.62. As for C4G C22U C46G G63A, the figure is at most 0.5. As for C27A C46A, the figure is 0.907. For U7A G48A U59C C61A G63A, the yeast fitness was at most 0.5. As for U3A U19G A36C, the figure is at most 0.5; as for C11G U16A G67A, 0.536. The figure for U16A A45C G63C U64C C66U is at most 0.5; for G18A A42C it is 0.635; for U32C G52C G67A A69C it is at most 0.5. Take C4A C29U A36G G52C: the yeast fitness is at most 0.5. As for G9C U19C C31G, the figure is 0.605; as for A14G A42G C55A, at most 0.5; as for U2C U28C C55A, at most 0.5. C24U C61U: the yeast fitness was 0.881. The figure for U3G A15G A21G U26C C29G C30U C49U A57U is at most 0.5; for C5U C29G G63A it is at most 0.5. For the variant U8A A15U A20C A45G, the yeast fitness is at most 0.5. The figure for C5G G9A A20G is 0.553. Turning to C33U G50A, the yeast fitness is 0.626.

In the case of C24G C29A A40G G50C, the yeast fitness is at most 0.5. Turning to A15G C30G C66U, the yeast fitness was at most 0.5. The figure for C11U A69C A70U is 0.814; for A42G A43U U47G C61G G67A it is at most 0.5; for A15G G39C C62U G63C it is at most 0.5.

Take C27G G39A C46U A70G: the yeast fitness is at most 0.5. The figure for U2C G51A C62G C66U is at most 0.5. Take U8C G63A: the yeast fitness is 0.864. Regarding C5G G6C C24U C46A, the yeast fitness was determined as 0.559. The figure for C24A C29G G51C U54A is at most 0.5; for G10A C22U U47C G68A it is at most 0.5. As for U3A A14G G23C U32A G52C, the yeast fitness was at most 0.5. The figure for G25A G58C A69C is 1.01. As for A20U U35C C49U C55U U64C, the figure is 0.588.

As to C33A A37U A57C, the yeast fitness was at most 0.5.

U8A A45U: the yeast fitness is 0.818. For C4A A37U A43G G58C C60G, the yeast fitness stood at 0.654. As for C27G C66G, the figure is 0.579. The figure for U26A C49U C61G is at most 0.5; for C5U C22G A40G A70G it is at most 0.5; for U7A G58C it is 0.918. A20U C22U A42G: the yeast fitness is at most 0.5.

Regarding U16C A20G U32C, the yeast fitness was found to be 0.684.

As for C5U U7G G25C G39A C66U, the yeast fitness was at most 0.5. The figure for C34A A45U is 0.698.

For the origin of these results see the RNAGym collection of RNA variant scans (doi:10.1126/science.aae0568).
